# Reference: ChEMBL document CHEMBL4364265, “Oridonin derivatives as potential anticancer drug candidates triggering apoptosis through mitochondrial pathway in the liver cancer cells” (Eur J Med Chem, 2019)
# Activity calls are given as the source filed them. The rule behind the calls is not given here.
# Experiments:
# HepG2 [1] = experiment: Induction of apoptosis in human HepG2 cells assessed as necrotic cells at 0.25 uM incubated for 24 hrs by annexin V staining based cell counting method (reference value: 3.40%); format: functional
# PLC-PRF-5 [2] = experiment: Inhibition of colony formation in human PLC/PRF/5 cells assessed as decrease in colony size at 0.1 to 1 uM incubated for 10 days by crystal violet staining based microscopic method
# PLC-PRF-5 [3] = experiment: Induction of cell cycle arrest in human PLC/PRF/5 cells assessed as accumulation at G1 phase at 0.25 uM incubated for 24 hrs by PI staining based flow cytometric analysis (reference value: 34.78%); format: functional
# HepG2 [4] = experiment: Induction of apoptosis in human HepG2 cells assessed as down regulation of Bcl2 protein expression level incubated for 24 hrs by Western blot analysis; format: functional, cell-based
# Outline: (§1)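 Cells were treated 24 h in DMEM with 0, 0.25, 0.5, 1.0 or 1.25 µM compound. Adherent and floating cells were lysed in RIPA on ice and protein measured by BCA. Equal protein was run on 7.5–12.5% SDS-PAGE and transferred to PVDF. Membranes were blocked in 5% milk/PBST, incubated with primary antibody overnight at 4 °C, and detected by ECL.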
# HepG2 [5] = experiment: Induction of apoptosis in human HepG2 cells assessed as live cells at 1 uM incubated for 24 hrs by annexin V staining based cell counting method (reference value: 87.35%); format: functional
# HepG2 [6] = experiment: Induction of apoptosis in human HepG2 cells assessed as late apoptotic cells at 0.5 uM incubated for 24 hrs by annexin V staining based cell counting method (reference value: 5.65%); format: functional
# HepG2 [7] = experiment: Induction of apoptosis in human HepG2 cells assessed as late apoptotic cells at 1 uM incubated for 24 hrs by annexin V staining based cell counting method (reference value: 5.65%); format: functional
# PLC-PRF-5 [8] = experiment: Induction of apoptosis in human PLC/PRF/5 cells assessed as early apoptotic cells at 0.5 uM incubated for 24 hrs by annexin V staining based cell counting method (reference value: 5.65%); format: functional
# HepG2 [9] = experiment: Induction of cell cycle arrest in human HepG2 cells assessed as accumulation at S phase at 1 uM incubated for 24 hrs by PI staining based flow cytometric analysis (reference value: 35.46%); format: functional
# HepG2 [10] = experiment: Induction of apoptosis in human HepG2 cells assessed as early apoptotic cells at 0.5 uM incubated for 24 hrs by annexin V staining based cell counting method (reference value: 3.60%); format: functional
# HepG2 [11] = experiment: Antiproliferative activity against human HepG2 cells incubated for 72 hrs by CCK8 cells; format: functional, cell-based; details: HepG2, 72 h
# Outline: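 CCK-8 proliferation assay. 10,000 cells per well were preincubated 24 h at 37 °C with 5% CO2, then given compound dissolved in DMSO and incubated 72 h. CCK-8 was added for 4 h and absorbance read at 450 nm. IC50 was taken from dose-response curves as mean ± SEM of at least three independent experiments, with paclitaxel as positive control. HepG2 and L-O2 were grown in DMEM/10% FBS; A549 and RPMI-8226 in RPMI 1640/10% FBS.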
# HepG2 [12] = experiment: Induction of apoptosis in human HepG2 cells assessed as early apoptotic cells at 0.25 uM incubated for 24 hrs by annexin V staining based cell counting method (reference value: 3.60%); format: functional
# PLC-PRF-5 [13] = experiment: Induction of apoptosis in human PLC/PRF/5 cells assessed as live cells at 0.5 uM incubated for 24 hrs by annexin V staining based cell counting method (reference value: 88.95%); format: functional
# PLC-PRF-5 [14] = experiment: Induction of apoptosis in human PLC/PRF/5 cells assessed as early apoptotic cells at 1 uM incubated for 24 hrs by annexin V staining based cell counting method (reference value: 5.65%); format: functional
# PLC-PRF-5 [15] = experiment: Antiproliferative activity against human PLC/PRF/5 cells incubated for 72 hrs by CCK8 cells; format: functional, cell-based; details: PLC-PRF-5, 72 h
# PLC-PRF-5 [16] = experiment: Induction of apoptosis in human PLC/PRF/5 cells assessed as live cells at 0.25 uM incubated for 24 hrs by annexin V staining based cell counting method (reference value: 88.95%); format: functional
# PLC-PRF-5 [17] = experiment: Induction of apoptosis in human PLC/PRF/5 cells assessed as late apoptotic cells at 1 uM incubated for 24 hrs by annexin V staining based cell counting method (reference value: 4.81%); format: functional
# PLC-PRF-5 [18] = experiment: Induction of apoptosis in human PLC/PRF/5 cells assessed as upregulation of Bax protein expression level incubated for 24 hrs by Western blot analysis; format: functional, cell-based; outline: as §1
# PLC-PRF-5 [19] = experiment: Induction of apoptosis in human PLC/PRF/5 cells assessed as necrotic cells at 1 uM incubated for 24 hrs by annexin V staining based cell counting method (reference value: 0.59%); format: functional
# PLC-PRF-5 [20] = experiment: Induction of apoptosis in human PLC/PRF/5 cells assessed as down regulation of Bcl2 protein expression level incubated for 24 hrs by Western blot analysis; format: functional, cell-based; outline: as §1
# HepG2 [21] = experiment: Induction of ROS generation in human HepG2 cells by DCFH-DA staining-based flow cytometric analysis; format: functional, cell-based
# Outline: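 Cells were treated with 0, 0.25, 0.5 or 1 µM compound, stained with 10 µM DCFH-DA for 20 min at 37 °C, washed three times, resuspended in PBS and read by flow cytometry. Data are mean ± SD of three independent experiments.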
# [22] = Half life in human plasma measured for 5 to 120 mins by LC-MS/MS analysis; format: ADME, cell-free
# Outline: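 Compound at an initial 5000 ng/mL was incubated in human plasma at 37 °C. 100 µL aliquots were taken at 0–120 min and extracted with methanol plus tyrosine internal standard, then centrifuged and filtered. Extracts were analysed by LC-MS/MS on a triple-quadrupole instrument with ESI.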
# HepG2 [23] = experiment: Induction of cell cycle arrest in human HepG2 cells assessed as accumulation at G2 phase at 0.5 uM incubated for 24 hrs by PI staining based flow cytometric analysis (reference value: 25.55%); format: functional
smiles,measurement,setting,value
C=C1C(=O)[C@]23[C@H](OC(=O)/C=C/c4ccc(OC)cc4)[C@H]1CC[C@H]2[C@@]12CO[C@]3(O)[C@@H](O)[C@@H]1C(C)(C)CC[C@@H]2O,Activity,HepG2 [1],7.05%
same,inhibition,PLC-PRF-5 [2],Active
same,Activity,PLC-PRF-5 [3],37.17%
same,Activity,HepG2 [4],Dose-dependent effect
same,Activity,HepG2 [5],53.4%
same,Activity,HepG2 [6],7.55%
same,Activity,HepG2 [7],20.7%
same,Activity,PLC-PRF-5 [8],16.04%
same,Activity,HepG2 [9],30.88%
same,Activity,HepG2 [10],8.95%
same,IC50,HepG2 [11],1.36 µM
same,Activity,HepG2 [12],5.3%
same,Activity,PLC-PRF-5 [13],64.3%
same,Activity,PLC-PRF-5 [14],29.39%
same,IC50,PLC-PRF-5 [15],0.78 µM
same,Activity,PLC-PRF-5 [16],80.53%
same,Activity,PLC-PRF-5 [17],36.66%
same,Activity,PLC-PRF-5 [18],Dose-dependent effect
same,Activity,PLC-PRF-5 [19],0.45%
same,Activity,PLC-PRF-5 [20],Dose-dependent effect
same,Activity,HepG2 [21],Dose-dependent effect
same,half-life,[22],2 h
same,Activity,HepG2 [23],23.84%
